Data taken from ChEMBL document CHEMBL2424628, “Discovery of potent and selective nonsteroidal indazolyl amide glucocorticoid receptor agonists” (Bioorg Med Chem Lett, 2013).

Key:
[1] = species on record: Homo sapiens; experiment: Selectivity ratio of Ki for progesterone receptor (unknown origin) to Ki for glucocorticoid receptor (unknown origin)
[2] = molecular target: T1, Mineralocorticoid receptor (Homo sapiens, UniProt P08235); experiment: Agonist activity at mineralocorticoid receptor in human A549 cells; format: cell-based
T1 sequence (P08235 whole entry): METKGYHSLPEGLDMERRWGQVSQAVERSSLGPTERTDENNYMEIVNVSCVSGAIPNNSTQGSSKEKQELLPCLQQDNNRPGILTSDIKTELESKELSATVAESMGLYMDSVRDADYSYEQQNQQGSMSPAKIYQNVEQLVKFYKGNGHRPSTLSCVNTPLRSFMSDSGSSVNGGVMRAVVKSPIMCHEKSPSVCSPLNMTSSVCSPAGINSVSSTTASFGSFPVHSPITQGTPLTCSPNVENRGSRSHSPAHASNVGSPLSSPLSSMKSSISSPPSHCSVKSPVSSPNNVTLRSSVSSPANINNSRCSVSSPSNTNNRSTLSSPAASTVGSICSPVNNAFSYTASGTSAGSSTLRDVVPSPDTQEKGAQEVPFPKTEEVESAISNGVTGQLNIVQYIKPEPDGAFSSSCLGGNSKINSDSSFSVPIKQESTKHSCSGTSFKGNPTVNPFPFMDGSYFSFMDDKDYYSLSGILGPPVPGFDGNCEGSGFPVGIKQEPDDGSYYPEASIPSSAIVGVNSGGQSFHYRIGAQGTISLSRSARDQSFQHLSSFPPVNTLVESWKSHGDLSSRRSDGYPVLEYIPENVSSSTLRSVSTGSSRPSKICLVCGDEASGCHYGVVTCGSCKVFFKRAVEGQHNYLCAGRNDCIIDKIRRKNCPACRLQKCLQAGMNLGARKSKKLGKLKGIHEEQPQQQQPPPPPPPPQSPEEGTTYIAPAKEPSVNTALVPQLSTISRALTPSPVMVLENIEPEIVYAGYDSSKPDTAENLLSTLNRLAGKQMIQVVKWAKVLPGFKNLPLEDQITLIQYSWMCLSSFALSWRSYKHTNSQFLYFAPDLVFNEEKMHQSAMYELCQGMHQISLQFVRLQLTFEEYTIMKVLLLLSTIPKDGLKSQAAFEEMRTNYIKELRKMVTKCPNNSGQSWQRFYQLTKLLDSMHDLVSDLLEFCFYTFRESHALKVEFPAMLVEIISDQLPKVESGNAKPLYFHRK
Summary of the method: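 Cellular agonist assay in an A549 line with aldosterone as positive control. EC50 taken relative to % maximal efficacy. Means of duplicate experiments.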

[3] = molecular target: T2, Glucocorticoid receptor (Homo sapiens) (UniProt P04150); experiment: Agonist activity at glucocorticoid receptor in human A549 cells assessed as inhibition of PMA-induced AP-1 activation by luciferase reporter gene assay relative to dexamethasone; format: cell-based
T2 sequence (whole entry): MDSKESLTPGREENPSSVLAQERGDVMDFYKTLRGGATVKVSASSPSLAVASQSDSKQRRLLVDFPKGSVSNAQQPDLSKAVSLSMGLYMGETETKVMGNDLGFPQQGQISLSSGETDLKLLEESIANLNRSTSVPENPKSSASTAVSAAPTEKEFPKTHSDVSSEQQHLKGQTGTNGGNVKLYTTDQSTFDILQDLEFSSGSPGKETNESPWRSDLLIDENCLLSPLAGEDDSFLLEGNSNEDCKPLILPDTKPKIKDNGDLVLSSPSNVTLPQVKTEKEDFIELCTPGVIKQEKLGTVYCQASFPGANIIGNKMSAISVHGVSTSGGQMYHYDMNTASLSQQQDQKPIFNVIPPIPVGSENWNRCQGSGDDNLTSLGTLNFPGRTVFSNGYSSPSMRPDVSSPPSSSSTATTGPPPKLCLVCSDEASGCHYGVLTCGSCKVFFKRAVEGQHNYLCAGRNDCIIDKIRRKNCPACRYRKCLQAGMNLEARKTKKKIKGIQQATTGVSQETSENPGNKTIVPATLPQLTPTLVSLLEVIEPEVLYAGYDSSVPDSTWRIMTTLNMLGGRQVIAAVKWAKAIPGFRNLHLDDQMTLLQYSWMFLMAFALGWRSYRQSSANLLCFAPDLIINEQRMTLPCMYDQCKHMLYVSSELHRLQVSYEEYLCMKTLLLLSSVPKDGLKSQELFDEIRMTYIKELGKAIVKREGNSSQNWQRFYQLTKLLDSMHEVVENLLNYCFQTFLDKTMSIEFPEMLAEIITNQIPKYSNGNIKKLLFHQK
Summary of the method: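 A549 lung epithelial cells stably carrying a luciferase reporter with 5 copies of the AP-1 response element; AP-1 induced with PMA (15 ng/ml). Compound inhibition of induction read as decreased luciferase. […] Means of two or more experiments in triplicate.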

[4] = molecular target: T3, Glucocorticoid receptor (Homo sapiens, UniProt P04150); experiment: Agonist activity at glucocorticoid receptor in human A549 cells assessed as inhibition of PMA-induced AP-1 activation by luciferase reporter gene assay; format: cell-based
T3 sequence (P04150 whole entry): T2 sequence (whole entry)

Row | Ratio Ki [1] | EC50 [2] | Efficacy [3] | EC50 [4] | Structure (SMILES)
1 | 10 | > 5000 nM | 93% | 2.4 nM | CC(C)(C(=O)Nc1nncs1)[C@@H](c1ccccc1)c1ccc2c(cnn2-c2ccc(F)cc2)c1
2 | 10 | > 5000 nM | 50% | 92 nM | CC(C)(C(=O)Nc1nncs1)[C@H](c1ccccc1)c1ccc2c(cnn2-c2ccc(F)cc2)c1
